The source of these data is ChEMBL document CHEMBL1133611, “Molecular design, synthesis, and hypoglycemic activity of a series of thiazolidine-2,4-diones” (J Med Chem, 2000).

Data set [1] can be described thus: The hypoglycemic activity in diabetic KK mice, activity expressed as % decrease in blood glucose (21h). It counts as functional, Mus musculus. The procedure, abridged: (§1)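 Nonfasting diabetic KK mice, n = 3, received 1 mg/kg immediately after the first blood sampling and again 18 h later. Tail-vein plasma was taken 18 and 21 h after the first dose, and glucose was measured. Activity (%) = (control PG − treated PG)/control PG × 100; mean ± SEM.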

Data set [2] can be described thus: The hypoglycemic activity in diabetic KK mice, activity expressed as % decrease in blood glucose (18 h). It counts as functional, Mus musculus. The procedure, abridged: as §1
In a further data set the test system is 3T3-L1. As to the kind of experiment: Stimulation of adipogenesis in 3T3-L1 cells is expressed as concentration equivalent to the [ 1-14C] uptake counts after treatment with 0.2 ug/mL troglitazone. It counts as functional, Mus musculus. The procedure, abridged:
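Mouse 3T3-L1 preadipocytes were grown to confluence on collagen-coated wells, then given differentiation medium (5% FBS, 100 ng/mL insulin, 0.1 mM IBMX, dexamethasone) plus compound (DMSO 0.1% v/v final) for 4 days. This was followed by maintenance medium (5% FBS, insulin) for 2 days. Cells were then pulsed 1 h with 7.4 kBq/mL [1-14C]acetic acid, washed, and counted by scintillation.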

A short description of data set [3]: Area under the curve for fumarate salt was evaluated in F344 Rats. It is filed as ADME, organism-based. Conditions: F344, rat, in vivo. The procedure, abridged: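 Single oral dose of 25 mg/kg to F344 rats; AUC (µg·h/mL) reported as mean ± SEM, n = 3.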
Data set [4] deals with Rattus norvegicus. As to the kind of experiment: Relative wt in two week oral toxicity test in male F344/DuCrj rats after 50 mg/kg dose. It counts as functional. The procedure, abridged: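 Seven-week-old male F344/DuCrj rats, n = 5/group; compound suspended in 0.5% carboxymethylcellulose sodium in water, given by gavage at 50 mg/kg for 2 weeks; controls got vehicle alone. At termination, ether anaesthesia and exsanguination via abdominal aorta; heart and major organs excised and weighed. Relative weight = organ weight/100 g final body weight; mean ± SE, Student's t-test vs control.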

In data set [5] the test system is Rattus norvegicus. As to the kind of experiment: Heart wt absolute in two week oral toxicity test in male F344/DuCrj rats after 50 mg/kg dose. It counts as functional. The procedure, abridged: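 Seven-week-old male rats, n = 5/group, dosed by gavage at 50 mg/kg for 2 weeks as a suspension in 0.5% carboxymethylcellulose sodium in water; controls received vehicle alone. At termination rats were ether-anaesthetized and exsanguinated via the abdominal aorta, and the heart was excised and weighed. Relative weight = absolute weight/100 g final body weight. Mean ± SE; Student's t-test against control.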

`Cn1c(CCOc2ccc(CC3SC(=O)NC3=O)cc2)nc2cccnc21` (centres undefined): the results for the Decrease in data set [1] and in data set [2] were 13% and -5.6%, respectively. In the data set with 3T3-L1, the EC is 0.65 µM.
As for `Cn1c(COc2ccc(CC3SC(=O)NC3=O)cc2)nc2ccc(O)nc21` (centres undefined), the results for the Decrease in data set [1] and in data set [2] were -3.2% and -30.6%, respectively. Also, in the data set with 3T3-L1, the EC turned out to be 1.98 µM.
As a reminder, the AUC is the area under the concentration-time curve, a measure of exposure. In the case of `COc1ccc2nc(COc3ccc(CC4SC(=O)NC4=O)cc3)n(C)c2n1.Cl` (centres undefined), in data set [1], the Decrease was determined as 1%. For the same molecule, the AUC in data set [3] amounted to 141000 ng·h/mL. Further, the Decrease in data set [2] is 14.8%. For the same molecule, in the data set on Rattus norvegicus [4], the Control amounted to 106% and the Relative was 0.33 g %. Moreover, the EC in the data set with 3T3-L1 came to 0.11 µM. In the data set with Rattus norvegicus [5], the “Absolute heart weight, % of control” value was determined as 111% and the Heart weight absolute was found to be 0.68 g.
As to `Cc1cc(C)c2nc(COc3ccc(CC4SC(=O)NC4=O)cc3)n(C)c2n1` (centres undefined), the Decrease in data set [1] and in data set [2] was 9.5% throughout. In the data set on 3T3-L1, the EC was 0.22 µM.
`CCn1c(COc2ccc(CC3SC(=O)NC3=O)cc2)nc2cccnc21` (centres undefined): the Decrease in data set [1] is 2.4%; in data set [2], -19.5%. Also, the EC in the data set with 3T3-L1 was found to be 1.07 µM.
Turning to `CCOc1ccc2nc(COc3ccc(CC4SC(=O)NC4=O)cc3)n(C)c2n1` (centres undefined), the Decrease in data set [1] turned out to be 23.6%; in data set [2], 29.7%. Further, in the data set with 3T3-L1, the EC worked out at 0.078 µM.
On to `O=C1NC(=O)C(Cc2ccc(OCc3nc4ccc[nH]c-4n3)cc2)S1` (centres undefined), for which the Decrease in data set [1] was 7.4%; in data set [2] it was 13.9%. Moreover, the EC in the data set with 3T3-L1 is 8.18 µM.
Taken in the same sequence, the figures for `O=C1NC(=O)C(Cc2ccc(OCc3nc4cccnc4n3Cc3ccc(-c4ccccc4)cc3)cc2)S1` (centres undefined) were 11.4%, 3.8% and 0.92 µM.
Regarding `Cn1c(COc2ccc(CC3SC(=O)NC3=O)cc2)nc2ccc(Cl)nc21` (centres undefined), the Decrease in data set [1] stood at 47.6%. For the same molecule, in the data set with Rattus norvegicus [4], the Control was 116% and the Relative was determined as 0.37 g %. Besides, the EC in the data set on 3T3-L1 is 0.0009 µM. For the same molecule, in the data set on Rattus norvegicus [5], the “Absolute heart weight, % of control” value turned out to be 123% and the Heart weight absolute turned out to be 0.74 g.
On to `COc1ccc2nc(COc3ccc(CC4SC(=O)NC4=O)cc3)n(C)c2n1` (centres undefined), for which the results for the Decrease in data set [1] and in data set [2] were 2.9% and 3.6%, respectively. Moreover, the AUC in data set [3] is 11900 ng·h/mL. In addition, in the data set on 3T3-L1, the EC was 0.08 µM.
In the case of `CC(C)Oc1ccc2nc(COc3ccc(CC4SC(=O)NC4=O)cc3)n(C)c2n1` (centres undefined), the Decrease in data set [1] was -0.2%; in data set [2] it was 14.6%. Moreover, the EC in the data set on 3T3-L1 amounted to 0.075 µM.
Consider `Cn1c(COc2ccc(CC3SC(=O)NC3=O)cc2)nc2cc(C(F)(F)F)cnc21` (centres undefined), for which the Decrease in data set [1] is -26.4%; in data set [2] it was -0.7%. For the same molecule, in the data set on 3T3-L1, the EC was found to be 0.073 µM.
As to `Cn1c(CCCOc2ccc(CC3SC(=O)NC3=O)cc2)nc2cccnc21` (centres undefined), the Decrease is -9.3% in data set [1] and -3% in data set [2]. In addition, in the data set with 3T3-L1, the EC amounted to 0.081 µM.
Take `O=C1NC(=O)C(Cc2ccc(OCc3nc4cccnc4n3-c3ccccc3)cc2)S1` (centres undefined): the Decrease is recorded as -3.4% in data set [1] and 3.9% in data set [2]. In the data set with 3T3-L1, the EC was 2.56 µM.
As for `Cc1ccnc2c1nc(COc1ccc(CC3SC(=O)NC3=O)cc1)n2C` (centres undefined), the Decrease is on record as -6.9% in data set [1] and -18.2% in data set [2]. Besides, in the data set on 3T3-L1, the EC was 0.37 µM.
Take `O=C1NC(=O)C(Cc2ccc(OCc3nc4cccnc4n3Cc3ccc(Cl)cc3)cc2)S1` (centres undefined): the Decrease in data set [1] is on record as -8.5%. The EC with 3T3-L1 was 0.71 µM.
Taken in the same sequence, the figures for `Cn1c(COc2ccc(CC3SC(=O)NC3=O)cc2)nc2cc(Cl)cnc21` (centres undefined) were 49.7% and 0.16 µM.
On to `Cn1c(COc2ccc(CC3SC(=O)NC3=O)cc2)nc2ccc(-c3ccccc3)nc21` (centres undefined), for which the Decrease in data set [1] came to 38.1%; in data set [2], 15.5%. In addition, the EC with 3T3-L1 amounted to 0.36 µM.
As for `Cn1c(COc2ccc(CC3SC(=O)NC3=O)cc2)nc2cccnc21` (centres undefined), the Decrease in data set [1] worked out at 27.6%. In the data set on Rattus norvegicus [4], this molecule showed a Control of 116% and a Relative of 0.36 g %. Also, in the data set on 3T3-L1, the EC worked out at 0.13 µM. For the same molecule, in the data set with Rattus norvegicus [5], the “Absolute heart weight, % of control” value was 128% and the Heart weight absolute stood at 0.78 g.
For `O=C1NC(=O)C(Cc2ccc(OCc3cn4ccccc4n3)cc2)S1` (centres undefined), the Decrease in data set [1] came out at 12.7%; in data set [2], 5.9%. In the data set with 3T3-L1, the EC stood at 5.09 µM.
Take `Cn1c(COc2ccc(CC3SC(=O)NC3=O)cc2)nc2cc(Br)cnc21` (centres undefined): the Decrease in data set [1] came out at 6.2%. Besides, the EC with 3T3-L1 worked out at 0.34 µM.
With `Cn1c(COc2ccc(CC3SC(=O)NC3=O)cc2)nc2ccc(OCc3ccccc3)nc21` (centres undefined), the Decrease in data set [1] turned out to be 18.8%; in data set [2] it was 20.3%. Besides, the EC in the data set with 3T3-L1 came to 0.067 µM.
With `CN(CCOc1ccc(CC2SC(=O)NC2=O)cc1)c1ccccn1` (centres undefined) [ROSIGLITAZONE], in data set [1], the Decrease is listed as 14.6%. The Decrease in data set [2] was found to be 21.7%. In the data set on Rattus norvegicus [4], this molecule had a Control of 113% and a Relative of 0.36 g %. The EC in the data set with 3T3-L1 is 0.09 µM. In the data set with Rattus norvegicus [5], the “Absolute heart weight, % of control” value is recorded as 119% and the Heart weight absolute is on record as 0.76 g.
Regarding `COc1ccc2nc(COc3ccc(CC4SC(=O)NC4=O)cc3)n(C)c2n1.O=C(O)/C=C/C(=O)O` (centres undefined), the AUC in data set [3] is 36400 ng·h/mL.
On to `Cn1c(Oc2ccc(CC3SC(=O)NC3=O)cc2)nc2cccnc21` (centres undefined), for which the Decrease is reported as 3.6% in data set [1] and -7% in data set [2]. For the same molecule, in the data set on 3T3-L1, the EC worked out at 1.35 µM.
Turning to `Cn1c(COc2ccc(CC3SC(=O)NC3=O)cc2)nc2ccc(Sc3ccccc3)nc21` (centres undefined), the results for the Decrease in data set [1] and in data set [2] were 14.7% and -21.2%, respectively. Further, the EC with 3T3-L1 was 0.067 µM.
